# HCV NS3 hel inh – inhibitors of Hepatitis C virus NS3 helicase; NS3 helicase DNA unwinding, Cy5 molecular beacon fluorescence; inhibition, % at 10.9 µM; hit rate 0.56% among 290,000;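 active = inhibition above the mean of all tested compounds plus 3 SD, set per campaign, cut at about 35% in these data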;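 note: 0% = DMSO wells and 100% = thioflavine S control wells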
#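 System: NS3 helicase fragment of HCV / Schedule: 1 h at 25 °C / Control set: DMSO alone as 0% and 110 µM thioflavine S as 100% / Reagent: Cy5/quencher beacon DNA duplex and ATP to start / Technique: Cy5 fluorescence / Replication: singlicate / Evaluation: % inhibition of end-to-start signal ratio versus controls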
# PABP FP inh – PABP-poly(A) binding inhibition; P11940; PABP-poly(A) RNA binding, fluorescence polarization; inhibition, % at 35 µM; hit rate 1% among 290,000;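 note: calls also rest on retests at 20 µM and on dose response follow-up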
# DNA FID counter-1 – counter-screen for HCV NS3 helicase inhibitors: DNA intercalator displacement. DNA fluorescent intercalator displacement, fluorescence. inhibition, % at 7.9 µM. hit rate 0.17% among 290,000. AID 1845; in the data active = inhibition above about 37%;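 note: 0% = vehicle and 100% = reference compound; higher means more ethidium bromide displaced from hairpin DNA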
# eIF4H FP inh – inhibitors of RNA binding by human eIF4H; AID 2012; eIF4H fluorescence polarization binding assay; inhibition, % at 35 µM; hit rate 0.94% among 290,000; Q15056;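 note: calls also rest on retests at 20 µM and on dose response follow-up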
# HCV core dimer – HCV core protein dimerization inhibition. TR-FRET GST/Flag-core106 dimerization, 1536-well. inhibition, % at 5 µM. hit rate 0.33% among 300,000;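 active = inhibition above the mean of all tested compounds plus 3 SD, set per screening campaign, cut at about 45% in these data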
#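 System: GST-tagged and Flag-tagged HCV core protein residues 1-106 / Input: core106 proteins, GST 13.5 nM and Flag 17 nM / Buffer or medium: KF-containing HEPES buffer, pH 7.45, DTT, CHAPS, BSA / Probe or stimulus: Eu-anti-GST and XL665-anti-Flag labelled anti-tag antibodies / Schedule: 4 h, 22.5 °C incubation / Technique: TR-FRET 671 and 617 nm emission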
# MLLE-PAM2 inh – inhibitors of microRNA-mediated deadenylation, human PABP1 MLLE binding; P11940; GST-MLLE / FITC-PAM2 fluorescence polarization; inhibition, % at 20 µM; hit rate 0.36% among 360,000; in the data active = inhibition above about 35%, passing the limit was not always enough;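 note: plate controls were DMSO wells with GST-MLLE for no effect and wells lacking GST-MLLE protein for full effect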
# NS3 hel confirm – HCV NS3 helicase inhibition, confirmation assay. shares compounds with HCV NS3 hel inh. inhibition, % at 10.9 µM. hit rate 31% among 1,600. NS3 helicase DNA unwinding, Cy5 molecular beacon fluorescence;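 active = inhibition above the mean of all tested compounds plus 3 SD, cutoff set per campaign, cut at about 36% in these data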
# DNA FID counter-2 – displaces DNA intercalator in HCV helicase counter-screen; shares compounds with HCV NS3 hel inh; DNA fluorescent intercalator displacement, fluorescence; inhibition, % at 7.9 µM; hit rate 4% among 1,600; AID 1945; in the data active = inhibition above about 37%;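 note: 0% = vehicle and 100% = reference compound; higher means more displacement of ethidium bromide from the DNA hairpin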
# FID counter DR – DNA intercalator displacement in dose response; shares compounds with HCV NS3 hel inh; fluorescent intercalator displacement from DNA, fluorescence; IC50, µM; 120 tested, under 10 active; AID 2172
# Active calls of the source: *; ? = inconclusive; / = no result given. In the library only some 2% were active in any assay of this set; here they are far more common. Unless noted, the rule behind the calls is not given here.
SMILES,HCV NS3 hel inh,PABP FP inh,DNA FID counter-1,eIF4H FP inh,HCV core dimer,MLLE-PAM2 inh,NS3 hel confirm,DNA FID counter-2,others
Cc1cc(C(=O)CSc2nnc(-c3ccncc3)n2-c2ccccc2)c(C)n1C,20,126*,-29,120*,20,-41,/,/,
CCCNC(=O)COC(=O)c1ccc(S(=O)(=O)N2CCCC2)cc1,50*,4,-6,23,-3,-34,-10,-4,
COc1ccc(NC(=O)C2(C)CCN2Cc2ccc(OC(F)(F)F)cc2)cc1OC (stereo unspecified),/,/,/,/,/,-5,/,/,
N=c1c(S(=O)(=O)c2ccccc2)cc2c(=O)n3ccccc3nc2n1Cc1ccco1,37*,60*,-4,95*,87*,-13,-4,26,
Cc1ccc(-n2cccc2/C=C2/C(=N)N3C(=NC2=O)SN=C3S(C)(=O)=O)cc1Cl,49*,-4,-21,44,39,-68,64*,11,
Cn1c(SCc2n[nH]c(=S)n2-c2ccccc2)nnc1-c1ccccc1,47*,-8,-7,0,-9,5,-5,-3,
CCn1c2ccccc2c2cc(NC(=O)c3ccc(=O)oc3)ccc21,-2,?,-3,?,15,-34,/,/,
C=C(C)C(=O)Nc1cccc(C2=NOC3(C2)C[C@@H](C(N)=O)N(C(=O)c2ccc(Cl)cc2)C3)c1 (stereo partly specified),/,/,/,/,-200,/,/,/,
Nc1c(C(=O)Nc2ccccc2F)sc2nc(-c3ccco3)ccc12,59*,73*,-16,90*,48*,4,74*,6,FID counter DR=>79
O=C(CSc1nnc(CNC(=O)c2cccs2)o1)Nc1ccccc1C(F)(F)F,1,2,-5,3,1,-1,/,/,
Cc1cc(C)nc(NC(=S)NC(=O)c2ccccc2F)n1,/,/,/,/,0,34,/,/,
O=C(O)/C=C/S(=O)(=O)c1ccc2ccccc2c1,9,-6,1,-13,3,-3,/,/,
C#CCOc1ccc(/C=C2/C(=O)NN(c3ccc(F)cc3)C2=O)cc1OC,39*,3,-13,-5,7,18,7,19,
COc1nc(-c2ccc(C)cc2)ccc1-c1noc(-c2ccco2)n1,40*,2,-2,17,6,-49,-3,-3,
CCCCCCCCCc1nc2sc3c(c2c(=O)n1NC(=O)c1ccccc1[N+](=O)[O-])CC(C)(C)OC3,37*,2,-13,-4,22,2,50*,4,FID counter DR=>79
COc1c(N2CCN(C(=S)NCc3ccccc3)C(C)C2)c(F)cc2c(=O)c(C(=O)O)cn(C3CC3)c12 (stereo unspecified),40*,11,-14,10,19,-144,42*,-21,FID counter DR=>79
Cc1ccc(/C=C2\SC(=S)N(C3CCS(=O)(=O)C3)C2=O)cc1 (stereo unspecified),-9,-2,-8,14,-1,23,/,/,
Cc1cc(=O)[nH]c(SCC(=O)Nc2ccc(F)cc2)c1C#N,7,5,10,-9,0,-1,/,/,
Nc1[nH]n2c(=O)cc(-c3ccccc3)nc2c1N=Nc1ccc(S(N)(=O)=O)cc1,2,-3,3,2,-27,-15,/,/,
COc1ccc(-n2c(N)c(C(=O)Nc3c(C)n(C)n(-c4ccccc4)c3=O)c3nc4ccccc4nc32)cc1,4,10,-16,40,16,13,/,/,
Cc1ccc(-c2cc(-c3ccco3)c3c(N)c(C(=O)NN)oc3n2)cc1,42*,?,-15,?,15,-43,4,5,
Cc1cccc(NC(=S)Nc2ccc(N3CCOCC3)cc2)c1C,40*,-1,-3,4,-6,30,-14,-2,
COc1ccc(OC)c(NC(=O)Nc2nnc(N3CCCCC3C)s2)c1 (stereo unspecified),39*,5,-20,3,-2,-17,-7,-13,
CCn1c(SCC(=O)c2ccc3c(c2)OCCO3)nnc1-c1ccco1,48*,6,-17,-10,-7,9,-7,-21,
Cc1cc(NC(=O)CSc2ncnc3sccc23)no1,15,3,2,3,-1,4,/,/,
SMILES,HCV NS3 hel inh,PABP FP inh,DNA FID counter-1,eIF4H FP inh,HCV core dimer,MLLE-PAM2 inh,NS3 hel confirm,DNA FID counter-2,others
CC(C)c1ccc(-n2cccc2/C=C2/C(=N)N3C=CSC3=NC2=O)cc1,23,72,-9,0,22,-34,/,/,
Cn1cccc1Cc1nnc(SCC(=O)NCc2ccco2)n1-c1ccc(F)cc1,39*,-4,-41,-8,-3,-31,-16,-46,
COc1cc(C(=O)c2cc3c(cc2C)OCO3)cc(OC)c1OC,/,/,/,/,/,3,/,/,
COc1ccc(CCNc2nc(-c3ccc(NC(C)=O)cc3)cs2)cc1OC,-3,-6,-21,-4,-3,2,/,/,
CCC(C(=O)O)n1nnc(-c2ccc(-c3ccc(OC)cc3)cc2)n1 (stereo unspecified),39*,2,-23,-7,-5,1,62*,-21,FID counter DR=>79
O=C(N/N=C/c1cc([N+](=O)[O-])ccc1O)c1cccc2ccccc12,40*,19,4,13,4,18,-25,3,
Cc1cc(Nc2cc(Cl)nc(Sc3ccc(NC(=O)C4CC4)cc3)n2)n[nH]1,/,/,/,/,2,3,/,/,
O=C(CN1C(=O)C2CC=CCC2C1=O)NCC1COc2ccccc2O1 (stereo unspecified),85*,4,-6,3,-5,9,-19,6,
NC(=S)N/N=C/c1ccc(C23CC4CC(CC(C4)C2)C3)cc1,56*,6,-26,-7,15,/,37*,-6,FID counter DR=>79
CN(Cc1ccccc1)C(=O)c1csc([C@@H]2O[C@H](CO)[C@H](O)[C@H](O)[C@H]2O)n1,/,/,/,/,/,6,/,/,
CCOC(=O)/C=c1\s/c(=C(\C#N)C(=O)OCC)n(-c2ccccc2)c1=O,57*,0,-18,58,11,-7,-9,-10,
Cc1ccc(C=Nc2ccc(N(C)C)cc2)o1,39*,1,1,-8,-43,27,-12,19,
O=C1c2cccc3cccc(c23)C(=O)N1CCO,/,/,/,/,/,3,/,/,
Cc1ccc(N2CC(C(=O)Nc3ccc(N4CCOCC4)cc3)CC2=O)cc1C (stereo unspecified),39*,2,-38,-1,-4,-17,-6,-30,

# Screens (PubChem)
